Results as given in ChEMBL document CHEMBL4196221, “Improved Total Synthesis and Biological Evaluation of Coibamide A Analogues” (J Med Chem, 2018).
Active and inactive are the calls of the source. The rule behind the calls is not given here. Bridge positions count the residues as written; N and C are the ends. Square brackets hold non-standard residues; d marks the D form. Peptide text beside a SMILES is read from it. * marks the point of attachment. NMe2Val = CC(C)[C@@H](C(=O)*)N(C)C; NMeI = CC[C@H](C)[C@H](NC)C(=O)O; NMeT = CN[C@H](C(=O)O)[C@@H](C)O; NMeL = CN[C@@H](CC(C)C)C(=O)O; dHiv = CC(C)[C@@H](O)C(=O)O; NMeA = CN[C@@H](C)C(=O)O; dNMeA = CN[C@H](C)C(=O)O

How the values were obtained:
MDA-MB-231 [1] = experiment: Growth inhibition of human MDA-MB-231 cells incubated for 72 hrs by MTT assay; type: functional; conditions: MDA-MB-231, 72 h
In short: (§1)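 Cells seeded in 96-well plates; after 12 h, fresh medium with a concentration gradient of compound or DMSO vehicle added, then 72 h incubation. MTT added (final 0.5 mg/mL) for 4 h, medium removed, formazan dissolved in DMSO, shaken 2 min, 30 min at 37 °C, absorbance read at 490 nm. Inhibition % = [1 − OD(compound)/OD(control)] × 100; GI50 = 50% reduction versus control; three independent experiments.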

A549 = experiment: Growth inhibition of human A549 cells incubated for 72 hrs by MTT assay; type: functional; conditions: A549, 72 h; in short: as §1
PANC-1 = experiment: Growth inhibition of human PANC1 cells incubated for 72 hrs by MTT assay; type: functional; conditions: PANC-1, 72 h; in short: as §1
MDA-MB-231 [2] = experiment: Antitumor activity against human MDA-MB-231 cells xenografted in Balb/c nude mouse assessed as reduction in tumor size at 0.3 mg/kg, sc dosed every 2 days for total of 11 compound injections measured on day 9 onwards; type: functional, organism-based
In short: (§2)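 Balb/c nude mice given 1 ×10^7 MDA-MB-231 cells subcutaneously in right flank; at tumor size ∼100 mm3 (L × W × 1/2W), peritumoral subcutaneous injection every 2 days, vehicle equal volume 20% DMSO/80% sterile saline. Tumor size and body weight measured before each injection; after 11 injections mice sacrificed and tumors weighed. n = 7 treated, 4 vehicle; one-way ANOVA.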

MDA-MB-231 [3] = experiment: Antitumor activity against human MDA-MB-231 cells xenografted in Balb/c nude mouse assessed as reduction in tumor mass at 0.3 mg/kg, sc dosed every 2 days for total of 11 compound injections; type: functional; in short: as §2
Mus musculus [4] = experiment: Toxicity in Balb/c nude mouse xenografted with human MDA-MB-231 cells assessed as induction of body weight loss at 0.3 mg/kg, sc dosed every 2 days for total of 11 compound injections; type: organism-based; conditions: in vivo, 48 h; in short: as §2
Mus musculus [5] = experiment: Toxicity in Balb/c nude mouse xenografted with human MDA-MB-231 cells assessed as induction of side effect at 0.3 mg/kg, sc dosed every 2 days for total of 11 compound injections; type: organism-based; conditions: in vivo, 48 h; in short: as §2

Compound | GI50 (MDA-MB-231 [1]) | GI50 (A549) | GI50 (PANC-1) | Activity (MDA-MB-231 [2]) | fold change (FC) (MDA-MB-231 [3]) | Activity (Mus musculus [4]) | Activity (Mus musculus [5])
CC[C@H](C)[C@H]1C(=O)N[C@@H](C)C(=O)N(C)[C@@H](CC(C)C)C(=O)N[C@@H](Cc2ccc(OC)cc2)C(=O)N(C)[C@H](C)C(=O)O[C@H](C)[C@@H](N(C)C(=O)[C@H](CC(C)C)N(C)C(=O)[C@H](COC)N(C)C(=O)[C@@H](OC(=O)[C@H](C(C)C)N(C)C)C(C)C)C(=O)N(C)[C@@H](COC)C(=O)N1C | 10800 nM |  |  |  |  |  | 
CC[C@H](C)[C@H]1C(=O)N[C@@H](C)C(=O)N(C)[C@@H](CC(C)C)C(=O)N[C@@H](Cc2ccc(OC)cc2)C(=O)N(C)[C@@H](C)C(=O)O[C@H](C)[C@H](N(C)C(=O)[C@H](CC(C)C)N(C)C(=O)[C@H](COC)N(C)C(=O)[C@H](OC(=O)[C@H](C(C)C)N(C)C)C(C)C)C(=O)N(C)[C@@H](COC)C(=O)N1C | 7520 nM | 20100 nM | 12400 nM |  |  |  | 
CC[C@H](C)[C@H]1C(=O)N[C@@H](C)C(=O)N(C)[C@@H](CC(C)C)C(=O)N[C@@H](Cc2ccc(OC)cc2)C(=O)N(C)[C@H](C)C(=O)O[C@H](C)[C@H](N(C)C(=O)[C@H](CC(C)C)N(C)C(=O)[C@H](C)N(C)C(=O)[C@@H](C(C)C)N(C)C(=O)[C@H](C(C)C)N(C)C)C(=O)N(C)[C@@H](C)C(=O)N1C | 415 nM | 511 nM | 723 nM |  |  |  | 
CC[C@H](C)[C@H]1C(=O)N[C@@H](C)C(=O)N(C)[C@@H](CC(C)C)C(=O)N[C@@H](Cc2ccc(OC)cc2)C(=O)N(C)[C@H](C)C(=O)O[C@H](C)[C@H](N(C)C(=O)[C@H](CC(C)C)N(C)C(=O)[C@H](C)N(C)C(=O)[C@H](OC(=O)[C@H](C(C)C)N(C)C(=O)CCNC(=O)OC(C)(C)C)C(C)C)C(=O)N(C)[C@@H](C)C(=O)N1C | 239 nM | 443 nM | 415 nM |  |  |  | 
CC[C@H](C)[C@H]1C(=O)N[C@@H](C)C(=O)N(C)[C@@H](CC(C)C)C(=O)N[C@@H](Cc2ccc(OC)cc2)C(=O)N(C)[C@H](C)C(=O)O[C@H](C)[C@H](N(C)C(=O)[C@H](CC(C)C)N(C)C(=O)[C@H](CCCCNC(=O)OC(C)(C)C)N(C)C(=O)[C@H](OC(=O)[C@H](C(C)C)N(C)C)C(C)C)C(=O)N(C)[C@@H](C)C(=O)N1C | 61.6 nM | 81.7 nM | 124 nM |  |  |  | 
CC[C@H](C)[C@H]1C(=O)N[C@@H](C)C(=O)N(C)[C@@H](CC(C)C)C(=O)N[C@@H](Cc2ccc(O)cc2)C(=O)N(C)[C@H](C)C(=O)O[C@H](C)[C@H](N(C)C(=O)[C@H](CC(C)C)N(C)C(=O)[C@H](COC)N(C)C(=O)[C@H](OC(=O)[C@H](C(C)C)N(C)C)C(C)C)C(=O)N(C)[C@@H](COC)C(=O)N1C | 183 nM | 222 nM | 277 nM |  |  |  | 
CC[C@H](C)[C@H]1C(=O)N[C@@H](C)C(=O)N(C)[C@@H](CC(C)C)C(=O)N[C@@H](Cc2ccc(OC)cc2)C(=O)N(C)[C@H](C)C(=O)O[C@H](C)[C@H](N(C)C(=O)[C@H](CC(C)C)N(C)C(=O)[C@H](COC)N(C)C(=O)[C@@H](OC(=O)[C@H](C(C)C)N(C)C)C(C)C)C(=O)N(C)[C@@H](COC)C(=O)N1C | 545 nM | 19 nM |  |  |  |  | 
CCCCCCCCCC(=O)N(C)[C@@H](CC(C)C)C(=O)N(C)[C@@H]1C(=O)N(C)[C@@H](C)C(=O)N(C)[C@@H]([C@@H](C)CC)C(=O)N[C@@H](C)C(=O)N(C)[C@@H](CC(C)C)C(=O)N[C@@H](Cc2ccc(OC)cc2)C(=O)N(C)[C@H](C)C(=O)O[C@@H]1C | 470 nM | 733 nM | 828 nM |  |  |  | 
CC[C@H](C)[C@H]1C(=O)N[C@@H](C)C(=O)N(C)[C@@H](CC(C)C)C(=O)N[C@@H](Cc2ccc(OC)cc2)C(=O)N(C)[C@H](C)C(=O)O[C@H](C)[C@H](N(C)C(=O)[C@H](CC(C)C)N(C)C(=O)[C@@H](COC)N(C)C(=O)[C@@H](OC(=O)[C@H](C(C)C)N(C)C)C(C)C)C(=O)N(C)[C@@H](COC)C(=O)N1C | 2660 nM | 2000 nM | 1910 nM |  |  |  | 
CC[C@H](C)[C@H]1C(=O)N[C@@H](C)C(=O)N(C)[C@@H](CC(C)C)C(=O)N[C@@H](Cc2ccc(OC)cc2)C(=O)N(C)[C@H](C)C(=O)O[C@H](C)[C@H](N(C)C(=O)[C@H](CC(C)C)NC)C(=O)N(C)[C@@H](C)C(=O)N1C | > 16000 nM |  |  |  |  |  | 
CC[C@H](C)[C@H]1C(=O)N[C@@H](C)C(=O)N(C)[C@@H](CC(C)C)C(=O)N[C@@H](Cc2ccc(OC)cc2)C(=O)N(C)[C@H](C)C(=O)O[C@H](C)[C@H](N(C)C(=O)[C@H](CC(C)C)N(C)C(=O)[C@H](C)N(C)C(=O)[C@H](OC(=O)[C@H](C(C)C)N(C)C(=O)CCN)C(C)C)C(=O)N(C)[C@@H](C)C(=O)N1C | > 16000 nM |  |  |  |  |  | 
CC[C@H](C)[C@H]1C(=O)N[C@@H](C)C(=O)N(C)[C@@H](CC(C)C)C(=O)N[C@@H](Cc2ccc(OC)cc2)C(=O)N(C)[C@@H](C)C(=O)O[C@H](C)[C@H](N(C)C(=O)[C@H](CC(C)C)N(C)C(=O)[C@H](COC)N(C)C(=O)[C@@H](OC(=O)[C@H](C(C)C)N(C)C)C(C)C)C(=O)N(C)[C@@H](COC)C(=O)N1C | > 16000 nM | 22800 nM |  |  |  |  | 
CC[C@H](C)[C@H]1C(=O)N[C@@H](C)C(=O)N(C)[C@@H](CC(C)C)C(=O)N[C@@H](Cc2ccc(OC)cc2)C(=O)N(C)[C@H](C)C(=O)O[C@H](C)[C@H](N(C)C(=O)[C@H](CC(C)C)N(C)C(=O)[C@H](CO)N(C)C(=O)[C@H](OC(=O)[C@H](C(C)C)N(C)C)C(C)C)C(=O)N(C)[C@@H](COC(C)(C)C)C(=O)N1C | 20.8 nM | 194 nM | 46.3 nM |  |  |  | 
CC[C@H](C)[C@H]1C(=O)N[C@@H](C)C(=O)N(C)[C@@H](CC(C)C)C(=O)N[C@@H](Cc2ccc(OC)cc2)C(=O)N(C)[C@H](C)C(=O)O[C@H](C)[C@H](N(C)C(=O)[C@H](CC(C)C)N(C)C(=O)[C@H](COC(C)(C)C)N(C)C(=O)[C@H](OC(=O)[C@H](C(C)C)N(C)C)C(C)C)C(=O)N(C)[C@@H](C)C(=O)N1C | 5.3 nM | 12.4 nM | 32.9 nM |  |  |  | 
CC[C@H](C)[C@H]1C(=O)N[C@@H](C)C(=O)N(C)[C@@H](CC(C)C)C(=O)N[C@@H](Cc2ccc(OC)cc2)C(=O)N(C)[C@H](C)C(=O)O[C@H](C)[C@H](N(C)C(=O)[C@H](CC(C)C)N(C)C(=O)[C@H](CO)N(C)C(=O)[C@H](OC(=O)[C@H](C(C)C)N(C)C)C(C)C)C(=O)N(C)[C@@H](CO)C(=O)N1C | 2060 nM |  | 2180 nM |  |  |  | 
CC[C@H](C)[C@H]1C(=O)N[C@@H](C)C(=O)N(C)[C@@H](CC(C)C)C(=O)N[C@@H](Cc2ccc(OC)cc2)C(=O)N(C)[C@H](C)C(=O)O[C@H](C)[C@H](N(C)C(=O)[C@H](CC(C)C)N(C)C(=O)[C@H](C)N(C)C(=O)[C@H](OC(=O)[C@H](C(C)C)N(C)C)C(C)C)C(=O)N(C)[C@@H](C)C(=O)N1C (NMe2Val-[dHiv][NMeA][NMeL][NMeT][NMeA][NMeI]A[NMeL]Y(Me)[dNMeA]; ester 4-C) | 5.1 nM | 7.3 nM | 7 nM | Active | 2 | Non-Toxic | Non-Toxic
CC[C@H](C)[C@H]1C(=O)N[C@@H](C)C(=O)N(C)[C@@H](CC(C)C)C(=O)N[C@@H](Cc2ccc(OC)cc2)C(=O)N(C)[C@H](C)C(=O)O[C@H](C)[C@H](N(C)C(=O)[C@H](CC(C)C)N(C)C(=O)[C@H](COC)N(C)C(=O)[C@H](OC(=O)[C@H](C(C)C)N(C)C)C(C)C)C(=O)N(C)[C@@H](COC)C(=O)N1C | 5 nM | 5.4 nM | 3.1 nM |  |  |  | 
CC[C@H](C)[C@H]1C(=O)N[C@@H](C)C(=O)N(C)[C@@H](CC(C)C)C(=O)N[C@@H](Cc2ccc(OC)cc2)C(=O)N(C)[C@H](C)C(=O)O[C@H](C)[C@H](N(C)C(=O)[C@H](CC(C)C)N(C)C(=O)[C@H](COC)N(C)C(=O)[C@H](NC(=O)[C@H](C(C)C)N(C)C)C(C)C)C(=O)N(C)[C@@H](COC)C(=O)N1C | 450 nM | 473 nM | 601 nM |  |  |  | 
CC[C@H](C)[C@H]1C(=O)N[C@@H](C)C(=O)N(C)[C@@H](CC(C)C)C(=O)N[C@@H](Cc2ccc(OC)cc2)C(=O)N(C)[C@H](C)C(=O)O[C@H](C)[C@H](N(C)C(=O)[C@H](CC(C)C)N(C)C(=O)[C@H](C)N(C)C(=O)[C@H](OC(=O)[C@@H](NC)C(C)C)C(C)C)C(=O)N(C)[C@@H](C)C(=O)N1C | 236 nM | 360 nM | 204 nM |  |  |  | 
